Active and inactive are the calls of the source. The calls are words filed in the database; no cut-off is given here.
Experiments:
Assay type in all cases: cell-based
[1] = biological target: T1, Neuronal acetylcholine receptor subunit alpha-7 (Homo sapiens, UniProt P36544); experiment: (§1) Positive allosteric modulation activity at human alpha7 nAChR expressed in Xenopus laevis oocytes assessed as increase in acetylcholine-induced channel current at 10 uM at -90 mV holding potential preincubated for 2 mins followed by co-application with acetylcholine for 10 secs by two-electrode voltage clamp method relative to control
T1 sequence (P36544 whole entry): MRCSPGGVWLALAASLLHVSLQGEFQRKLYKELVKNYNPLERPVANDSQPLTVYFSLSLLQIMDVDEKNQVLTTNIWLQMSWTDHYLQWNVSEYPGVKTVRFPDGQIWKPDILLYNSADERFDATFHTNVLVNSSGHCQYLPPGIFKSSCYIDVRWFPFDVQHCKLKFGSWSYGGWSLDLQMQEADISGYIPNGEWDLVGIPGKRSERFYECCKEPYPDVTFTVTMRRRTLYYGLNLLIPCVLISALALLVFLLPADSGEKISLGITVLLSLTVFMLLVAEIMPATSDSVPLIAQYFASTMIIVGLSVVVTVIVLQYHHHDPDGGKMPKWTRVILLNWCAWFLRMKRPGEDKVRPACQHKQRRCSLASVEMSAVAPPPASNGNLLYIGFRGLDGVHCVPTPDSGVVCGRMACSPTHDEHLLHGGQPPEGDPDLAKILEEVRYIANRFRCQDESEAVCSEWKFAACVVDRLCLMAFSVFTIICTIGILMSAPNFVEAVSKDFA
Procedure, shortened: (§2)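 Human α7 nAChR expressed in Xenopus laevis oocytes and recorded by two-electrode voltage clamp. Each compound was tested at 10 μM with 100 μM ACh. Data come from 2–5 individual oocytes.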

[2] = biological target: T1, Neuronal acetylcholine receptor subunit alpha-7; experiment: Agonist activity at human alpha7 nAChR expressed in Xenopus laevis oocytes assessed as increase in channel current at -90 mV holding potential by two-electrode voltage clamp method
[3] = biological target: T1, Neuronal acetylcholine receptor subunit alpha-7; experiment: as §1, with “current” for “current at 10 uM”, “method” for “method relative to control”
Procedure, shortened: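 Human α7 nAChR was recorded in Xenopus oocytes by two-electrode voltage clamp, with 100 μM ACh as agonist. EC50 is the compound concentration giving half of the maximum activation effect. Data come from 2–5 individual oocytes.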

[4] = biological target: T1, Neuronal acetylcholine receptor subunit alpha-7; experiment: Positive allosteric modulation activity at alpha7 nAChR (unknown origin) expressed in Xenopus laevis oocytes assessed as increase in acetylcholine-induced channel current at 10 uM at -90 mV holding potential by two-electrode voltage clamp method relative control; procedure, shortened: as §2
[5] = biological target: T2, 5-hydroxytryptamine receptor 3A (Homo sapiens) (UniProt P46098); experiment: as §1, with “5-HT3A receptor” for “alpha7 nAChR”
T2 sequence (whole entry): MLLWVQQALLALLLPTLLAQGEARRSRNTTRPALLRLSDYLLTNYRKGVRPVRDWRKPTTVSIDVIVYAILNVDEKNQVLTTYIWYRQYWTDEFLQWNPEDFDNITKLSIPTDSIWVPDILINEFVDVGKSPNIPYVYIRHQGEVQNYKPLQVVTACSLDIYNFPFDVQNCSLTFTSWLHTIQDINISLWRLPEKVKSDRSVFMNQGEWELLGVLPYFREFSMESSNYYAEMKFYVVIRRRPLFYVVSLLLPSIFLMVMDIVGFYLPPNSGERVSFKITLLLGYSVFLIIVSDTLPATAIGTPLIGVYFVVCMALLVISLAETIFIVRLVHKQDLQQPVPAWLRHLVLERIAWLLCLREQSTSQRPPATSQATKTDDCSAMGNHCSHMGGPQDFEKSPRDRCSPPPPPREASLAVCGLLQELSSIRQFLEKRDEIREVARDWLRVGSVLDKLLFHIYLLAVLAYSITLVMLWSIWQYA

[6] = biological target: T1, Neuronal acetylcholine receptor subunit alpha-7; experiment: as §1, with “at 0.1 uM to 30” for “at 10”
Procedure, shortened: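 A control current to 100 μM ACh alone was recorded first. Oocytes expressing α7 nAChR were then preincubated 2 min with compound at 0.1–30 μM, followed by co-application with 100 μM ACh for 10 s. Peak currents were normalised to the 100 μM ACh-alone amplitude. Data were fitted for EC50, Emax and Hill coefficient, n = 4 per point.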

[7] = biological target: Neuronal acetylcholine receptor; alpha3/beta4 (Rattus norvegicus) (UniProt P04757+P12392); experiment: as §1, with “rat alpha3beta4” for “human alpha7”
[8] = biological target: T1, Neuronal acetylcholine receptor subunit alpha-7; experiment: as §1, with “current by measuring maximum efficacy of acetylcholine” for “current”, “(reference value: 339%)” for “relative to control”
Procedure, shortened: (§3)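 ACh concentration-response on α7-expressing Xenopus oocytes, run without compound or after 2 min preincubation with 10 μM compound. Peak currents were normalised to the current evoked by 100 μM ACh alone. Curves were fitted for Emax, ACh EC50 and Hill coefficient, n = 4 per point.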

[9] = biological target: T1, Neuronal acetylcholine receptor subunit alpha-7; experiment: as §1, with “current by measuring maximum efficacy of acetylcholine” for “current”; procedure, shortened: as §3
[10] = biological target: Neuronal acetylcholine receptor; alpha4/beta2 (Rattus norvegicus) (UniProt P09483+P12390); experiment: as §1, with “rat alpha4beta2” for “human alpha7”
[11] = biological target: T1, Neuronal acetylcholine receptor subunit alpha-7; experiment: Induction of desensitization of human alpha7 nAChR expressed in Xenopus laevis oocytes assessed as acetylcholine-induced channel desensitization time constant at 10 uM at -90 mV holding potential by two-electrode voltage clamp method (reference value: 6.37 +/- 2.56)

Row | SMILES | Emax [1] | Activity [2] | other results
1 | Cc1cccc(Cl)c1NC(=O)c1cc(-c2ccc(Cl)cc2)cnc1N | 278% | inactive | 
2 | COc1ccccc1-c1cnc(N)c(C(=O)Nc2c(C)cccc2Cl)c1 | 1010% | inactive | EC50 [3]: 4.32 µM
3 | Cc1cccc(Cl)c1NC(=O)c1cc(-c2ccoc2)cnc1N | 111% | inactive | 
4 | Cc1ccc(-c2cnc(N)c(C(=O)Nc3c(C)cccc3Cl)c2)c(F)c1 | 372% | inactive | 
5 | Cc1cc(F)ccc1-c1cnc(N)c(C(=O)Nc2c(C)cccc2Cl)c1 | 225% | inactive | 
6 | Cc1cccc(Cl)c1NC(=O)c1cc(-c2ccc(F)cc2)ccc1N | 136% | inactive | 
7 | Cc1cccc(Cl)c1NC(=O)c1cc(-c2cccc(F)c2)cnc1N | 86% | inactive | 
8 | Cc1ccc(Nc2nc3ncn(-c4c(C)cccc4Cl)c(=O)c3s2)cc1 |  |  | Emax [4]: 1620%
9 | Cc1cc(-c2cnc(N)c(C(=O)Nc3ccccc3)c2)ccc1F | 94% | inactive | 
10 | Cc1cccc(Cl)c1NC(=O)c1cc(-c2cccnc2)cnc1N | 138% | inactive | 
11 | Cc1cccc(Cl)c1NC(=O)c1cc(-c2ccccc2)cnc1N | 273% | inactive | 
12 | Cc1ccc(-c2cnc(N)c(C(=O)Nc3c(C)cccc3Cl)c2)cc1 | 539% | inactive | EC50 [3]: 3.19 µM
13 | Cc1ccc(-c2cnc(N)c(C(=O)Nc3c(C)cccc3Cl)c2)cc1F | 609% | inactive | EC50 [3]: 3.31 µM
14 | CSc1ccc(-c2cnc(N)c(C(=O)Nc3c(C)cccc3Cl)c2)cc1 | 774% | inactive | EC50 [3]: 4.96 µM
15 | Cc1ccc(-c2cncc(C(=O)Nc3c(C)cccc3Cl)c2)cc1 | 603% | inactive | EC50 [3]: 1.97 µM
16 | Cc1cccc(Cl)c1-n1cnc2ccc(-c3ccc(F)cc3)cc2c1=O |  |  | Emax [4]: 76%
17 | Cc1cccc(Cl)c1NC(=O)c1cc(-c2ccccc2F)cnc1N | 119% | inactive | 
18 | COc1ccc(-c2ccc3ncn(-c4c(C)cccc4Cl)c(=O)c3c2)cc1 |  |  | Emax [4]: 65%
19 | Cc1cccc(Cl)c1NC(=O)c1cc(-c2ccc(F)cc2)cnc1N | 604% | inactive | EC50 [3]: 4.57 µM
20 | Cc1cccc(Cl)c1NC(=O)c1cncc(-c2ccc(F)cc2)c1 | 248% | inactive | 
21 | Cc1cc(-c2cnc(N)c(C(=O)Nc3c(C)cccc3Cl)c2)ccc1F | 1470% | inactive | Emax [5]: 94%; EC50 [3]: 3.34 µM; Activity [6]: Dose-dependent effect; Emax [7]: 78%; Emax [8]: 2170%; fold change (FC) [9]: 7; Emax [10]: 72%; K [11]: 3.49
22 | Cc1cccc(Cl)c1NC(=O)c1cc(-c2ccc(C(F)(F)F)cc2)cnc1N | 164% | inactive | 
23 | Cc1cccc(Cl)c1-n1cnc2nc(SCc3ccccc3)sc2c1=O |  |  | Emax [4]: 1630%

Further lines, with some results ahead:

Row | Emax [1] | Activity [2] | SMILES | other results
24 | 229% | inactive | Cc1cccc(Cl)c1NC(=O)c1cc(-c2ccc(Cl)c(F)c2)cnc1N | 
25 | 186% | inactive | Cc1cccc(Cl)c1NC(=O)c1cc(-c2ccc(F)cc2Cl)cnc1N | 
26 | 531% | inactive | COc1ccc(-c2cnc(N)c(C(=O)Nc3c(C)cccc3Cl)c2)cc1 | EC50 [3]: 8.5 µM
27 | 153% | inactive | Cc1cccc(Cl)c1NC(=O)c1cc(-c2ccsc2)cnc1N | 
28 | 257% | inactive | Cc1cccc(Cl)c1NC(=O)c1cc(-c2ccc(O)cc2)cnc1N | 
29 | 153% | inactive | Cc1cccc(Cl)c1NC(=O)c1cc(-c2ccc(OC(F)(F)F)cc2)cnc1N | 
30 | 156% | inactive | Cc1cc(-c2cnc(N)c(C(=O)Nc3ccccc3C)c2)ccc1F | 
31 | 495% | inactive | Cc1cccc(Cl)c1NC(=O)c1cc(-c2ccc(F)c(Cl)c2)cnc1N | EC50 [3]: 5.49 µM
32 | 455% | inactive | CCc1ccc(-c2cnc(N)c(C(=O)Nc3c(C)cccc3Cl)c2)cc1 | EC50 [3]: 1.35 µM
33 | 150% | inactive | Cc1cccc(Cl)c1NC(=O)c1cncc(-c2ccc(Cl)cc2)c1 | 
34 | 135% | inactive | Cc1cccc(Cl)c1NC(=O)c1cc(-c2ccc([N+](=O)[O-])cc2)cnc1N | 
35 | 212% | inactive | COc1cccc(-c2cnc(N)c(C(=O)Nc3c(C)cccc3Cl)c2)c1 | 
36 | 109% | inactive | CC(=O)Nc1ccc(-c2cnc(N)c(C(=O)Nc3c(C)cccc3Cl)c2)cc1 | 
